Data reported in ChEMBL document CHEMBL2010768, “Optimization of Potent Inhibitors of P. falciparum Dihydroorotate Dehydrogenase for the Treatment of Malaria” (ACS Med Chem Lett, 2011).
pIC50: −log10 of the molar value. Activity calls are given as the source filed them. No cut-off for these calls is given here.

Columns and labels:
Cytochrome P450 1A2 = target: T1, Cytochrome P450 1A2 (Homo sapiens, UniProt P05177); experiment: Inhibition of human CYP1A2 using phenacetin as substrate after 10 mins by LC-MS/MS analysis; format: ADME
T1 sequence (P05177 whole entry): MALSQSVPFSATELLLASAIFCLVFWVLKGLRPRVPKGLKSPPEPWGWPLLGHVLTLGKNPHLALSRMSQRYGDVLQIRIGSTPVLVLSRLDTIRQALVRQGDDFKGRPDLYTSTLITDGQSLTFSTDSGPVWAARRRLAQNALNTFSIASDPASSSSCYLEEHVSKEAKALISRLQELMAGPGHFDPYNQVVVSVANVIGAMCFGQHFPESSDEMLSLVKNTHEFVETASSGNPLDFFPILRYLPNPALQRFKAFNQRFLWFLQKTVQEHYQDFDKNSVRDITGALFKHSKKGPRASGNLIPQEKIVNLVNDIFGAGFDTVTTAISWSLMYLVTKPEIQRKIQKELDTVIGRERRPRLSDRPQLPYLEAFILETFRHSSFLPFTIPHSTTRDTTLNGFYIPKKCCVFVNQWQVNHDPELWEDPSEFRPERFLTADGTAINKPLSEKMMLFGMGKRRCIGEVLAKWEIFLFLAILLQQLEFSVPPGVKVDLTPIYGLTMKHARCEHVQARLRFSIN

Plasmodium falciparum [1] = experiment: Antiplasmodial activity against Plasmodium falciparum 3D7 infected in […] after 72 hrs by SYBR green assay; format: functional, organism-based; details: 3D7, 72 h
Cytochrome P450 2C9 = Cytochrome P450 2C9 (Homo sapiens, UniProt P11712); experiment: Inhibition of human CYP2C9 using diclofenac as substrate after 10 mins by LC-MS/MS analysis; format: ADME
Sequence of Cytochrome P450 2C9 (P11712 whole entry): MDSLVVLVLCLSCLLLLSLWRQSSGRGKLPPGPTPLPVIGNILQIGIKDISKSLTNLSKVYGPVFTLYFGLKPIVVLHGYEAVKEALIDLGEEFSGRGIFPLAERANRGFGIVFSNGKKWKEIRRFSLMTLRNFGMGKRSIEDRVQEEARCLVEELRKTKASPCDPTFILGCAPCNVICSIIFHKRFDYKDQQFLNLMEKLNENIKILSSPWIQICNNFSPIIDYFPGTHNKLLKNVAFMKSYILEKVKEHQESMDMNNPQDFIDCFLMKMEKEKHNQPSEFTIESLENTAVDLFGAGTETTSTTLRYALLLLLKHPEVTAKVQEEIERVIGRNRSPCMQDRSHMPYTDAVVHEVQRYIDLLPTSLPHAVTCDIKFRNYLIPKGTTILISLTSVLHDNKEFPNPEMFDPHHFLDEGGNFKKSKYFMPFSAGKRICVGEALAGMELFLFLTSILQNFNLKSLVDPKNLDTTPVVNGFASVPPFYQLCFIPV

Plasmodium berghei = experiment: Inhibition of Plasmodium berghei DHODH after 20 mins by 2,6-dichloroindophenol-reduction based assay
[2] = Clearance in human liver microsomes by LC-MS/MS analysis; format: ADME, Microsome
In short: (§1)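 Liver microsome incubation. Predicted clearance is derived from a well-stirred model corrected for microsomal and protein binding.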

Plasmodium vivax = experiment: Inhibition of Plasmodium vivax DHODH after 20 mins by 2,6-dichloroindophenol-reduction based assay
[3] = target: Voltage-gated inwardly rectifying potassium channel KCNH2 (Homo sapiens, UniProt Q12809); experiment: Inhibition of human ERG expressed in CHOK1 cells by whole cell voltage clamp assay; format: cell-based, CHO-K1
Sequence of Voltage-gated inwardly rectifying potassium channel KCNH2 (Q12809 whole entry): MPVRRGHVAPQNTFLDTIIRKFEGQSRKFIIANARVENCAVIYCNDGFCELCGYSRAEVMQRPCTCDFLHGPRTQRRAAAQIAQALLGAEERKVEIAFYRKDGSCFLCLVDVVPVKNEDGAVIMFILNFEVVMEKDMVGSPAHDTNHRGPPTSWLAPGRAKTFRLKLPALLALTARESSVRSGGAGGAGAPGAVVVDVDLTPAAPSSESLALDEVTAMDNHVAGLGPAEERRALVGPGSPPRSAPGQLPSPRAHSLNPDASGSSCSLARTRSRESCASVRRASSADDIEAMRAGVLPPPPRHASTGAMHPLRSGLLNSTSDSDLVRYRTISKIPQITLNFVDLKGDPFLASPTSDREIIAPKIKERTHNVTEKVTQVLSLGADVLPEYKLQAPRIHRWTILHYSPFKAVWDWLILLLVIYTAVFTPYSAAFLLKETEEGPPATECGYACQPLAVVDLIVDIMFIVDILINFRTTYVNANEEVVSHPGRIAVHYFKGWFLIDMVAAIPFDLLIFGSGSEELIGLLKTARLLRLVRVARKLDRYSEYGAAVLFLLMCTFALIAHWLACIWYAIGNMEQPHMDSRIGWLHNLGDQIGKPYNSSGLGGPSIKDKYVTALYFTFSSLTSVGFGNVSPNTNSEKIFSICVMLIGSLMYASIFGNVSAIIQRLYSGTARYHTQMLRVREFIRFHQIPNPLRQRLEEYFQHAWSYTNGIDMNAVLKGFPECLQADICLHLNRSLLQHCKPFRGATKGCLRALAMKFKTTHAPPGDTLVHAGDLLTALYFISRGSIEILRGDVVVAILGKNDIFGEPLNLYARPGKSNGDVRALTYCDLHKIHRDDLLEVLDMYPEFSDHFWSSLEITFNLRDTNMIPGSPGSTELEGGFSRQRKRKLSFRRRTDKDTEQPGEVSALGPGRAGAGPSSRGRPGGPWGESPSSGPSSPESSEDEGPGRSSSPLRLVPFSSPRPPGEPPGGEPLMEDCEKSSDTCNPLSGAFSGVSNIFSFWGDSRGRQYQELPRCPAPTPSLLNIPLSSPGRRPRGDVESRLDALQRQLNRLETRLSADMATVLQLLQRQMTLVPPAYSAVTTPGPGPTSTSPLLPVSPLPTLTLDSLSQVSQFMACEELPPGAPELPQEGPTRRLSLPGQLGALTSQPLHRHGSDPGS

Cytochrome P450 3A4 = Cytochrome P450 3A4 (Homo sapiens, UniProt P08684); experiment: Inhibition of human CYP3A4 using midazolam as substrate after 5 mins by LC-MS/MS analysis; format: ADME
Sequence of Cytochrome P450 3A4 (P08684 whole entry): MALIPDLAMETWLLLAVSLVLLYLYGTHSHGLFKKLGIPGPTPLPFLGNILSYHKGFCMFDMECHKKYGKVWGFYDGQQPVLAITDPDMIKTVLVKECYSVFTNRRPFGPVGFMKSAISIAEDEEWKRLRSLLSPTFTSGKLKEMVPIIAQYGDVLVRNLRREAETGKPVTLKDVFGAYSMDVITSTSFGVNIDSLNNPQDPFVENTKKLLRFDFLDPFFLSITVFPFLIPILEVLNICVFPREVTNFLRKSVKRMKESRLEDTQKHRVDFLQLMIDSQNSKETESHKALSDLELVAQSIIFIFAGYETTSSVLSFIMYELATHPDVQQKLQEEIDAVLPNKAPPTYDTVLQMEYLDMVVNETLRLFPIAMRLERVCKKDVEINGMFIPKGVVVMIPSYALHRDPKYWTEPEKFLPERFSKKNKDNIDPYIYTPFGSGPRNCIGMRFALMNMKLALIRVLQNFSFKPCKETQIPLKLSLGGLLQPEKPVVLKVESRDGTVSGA

Cytochrome P450 2C19 = Cytochrome P450 2C19 (Homo sapiens, UniProt P33261); experiment: Inhibition of human CYP2C19 using S-mephenytoin as substrate after 45 mins by LC-MS/MS analysis; format: ADME
Sequence of Cytochrome P450 2C19 (P33261 whole entry): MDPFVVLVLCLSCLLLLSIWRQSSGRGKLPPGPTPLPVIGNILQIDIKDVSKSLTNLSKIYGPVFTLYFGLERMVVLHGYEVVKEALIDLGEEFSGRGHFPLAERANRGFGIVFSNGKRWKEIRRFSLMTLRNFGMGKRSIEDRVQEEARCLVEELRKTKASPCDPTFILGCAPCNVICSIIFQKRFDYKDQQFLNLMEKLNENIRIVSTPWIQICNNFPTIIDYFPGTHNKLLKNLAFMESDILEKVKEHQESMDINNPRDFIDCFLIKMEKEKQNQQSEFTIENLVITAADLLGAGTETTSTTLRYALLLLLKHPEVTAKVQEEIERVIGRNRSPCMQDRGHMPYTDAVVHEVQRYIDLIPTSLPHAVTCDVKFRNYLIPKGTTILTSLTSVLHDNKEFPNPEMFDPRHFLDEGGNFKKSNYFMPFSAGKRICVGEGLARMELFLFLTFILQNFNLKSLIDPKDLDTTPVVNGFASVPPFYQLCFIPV

[4] = target: T2, Dihydroorotate dehydrogenase (Plasmodium falciparum, UniProt Q54A96); experiment: Inhibition of Plasmodium falciparum DHODH after 20 mins by 2,6-dichloroindophenol-reduction based assay
T2 sequence (Q54A96 whole entry): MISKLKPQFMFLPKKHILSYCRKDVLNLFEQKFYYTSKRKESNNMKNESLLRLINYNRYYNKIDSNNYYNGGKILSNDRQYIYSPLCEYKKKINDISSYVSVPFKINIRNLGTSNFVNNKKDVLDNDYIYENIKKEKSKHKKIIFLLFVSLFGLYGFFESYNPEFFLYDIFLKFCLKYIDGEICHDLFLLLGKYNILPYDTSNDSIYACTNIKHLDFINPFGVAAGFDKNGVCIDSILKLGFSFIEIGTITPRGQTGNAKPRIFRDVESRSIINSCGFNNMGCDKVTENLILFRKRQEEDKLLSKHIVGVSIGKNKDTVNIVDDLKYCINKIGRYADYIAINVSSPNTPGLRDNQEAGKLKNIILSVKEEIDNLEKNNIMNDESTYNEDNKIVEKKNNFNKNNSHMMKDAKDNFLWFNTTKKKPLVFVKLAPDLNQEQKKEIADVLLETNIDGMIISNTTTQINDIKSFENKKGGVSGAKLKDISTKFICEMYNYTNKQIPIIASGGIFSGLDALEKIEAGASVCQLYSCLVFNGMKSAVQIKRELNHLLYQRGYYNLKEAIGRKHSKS

Cytochrome P450 2D6 = Cytochrome P450 2D6 (Homo sapiens, UniProt P10635); experiment: Inhibition of human CYP2D6 using bufuralol as substrate after 10 mins by LC-MS/MS analysis; format: ADME
Sequence of Cytochrome P450 2D6 (P10635 whole entry): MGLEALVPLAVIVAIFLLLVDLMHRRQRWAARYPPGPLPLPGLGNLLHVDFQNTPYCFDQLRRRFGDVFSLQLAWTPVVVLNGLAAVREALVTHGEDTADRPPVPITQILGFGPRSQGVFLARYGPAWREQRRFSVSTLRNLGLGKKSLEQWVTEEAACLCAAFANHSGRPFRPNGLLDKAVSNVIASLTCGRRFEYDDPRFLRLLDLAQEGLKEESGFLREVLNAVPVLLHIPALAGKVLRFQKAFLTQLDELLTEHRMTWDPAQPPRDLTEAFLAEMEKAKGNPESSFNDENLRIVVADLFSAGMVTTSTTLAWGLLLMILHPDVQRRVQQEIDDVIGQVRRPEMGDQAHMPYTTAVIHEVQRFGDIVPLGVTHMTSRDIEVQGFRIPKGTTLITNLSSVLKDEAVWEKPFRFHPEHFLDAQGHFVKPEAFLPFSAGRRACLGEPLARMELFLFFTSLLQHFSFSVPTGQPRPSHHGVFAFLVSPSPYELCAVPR

[5] = target: Dihydroorotate dehydrogenase (quinone), mitochondrial (Homo sapiens, UniProt Q02127); experiment: Inhibition of human DHODH after 20 mins by 2,6-dichloroindophenol-reduction based assay
Sequence of Dihydroorotate dehydrogenase (quinone), mitochondrial (Q02127 whole entry): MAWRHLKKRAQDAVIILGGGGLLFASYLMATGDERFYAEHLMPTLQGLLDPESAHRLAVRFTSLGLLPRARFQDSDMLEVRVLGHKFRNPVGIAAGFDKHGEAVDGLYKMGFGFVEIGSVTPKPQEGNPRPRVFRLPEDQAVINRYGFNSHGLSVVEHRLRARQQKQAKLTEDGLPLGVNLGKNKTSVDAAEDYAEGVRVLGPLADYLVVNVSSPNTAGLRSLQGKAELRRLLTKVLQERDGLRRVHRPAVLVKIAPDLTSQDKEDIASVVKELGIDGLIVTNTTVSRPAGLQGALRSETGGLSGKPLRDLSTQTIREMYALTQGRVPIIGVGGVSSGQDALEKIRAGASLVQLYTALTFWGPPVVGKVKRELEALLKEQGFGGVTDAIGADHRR

Plasmodium falciparum [6] = experiment: Antiplasmodial activity against Plasmodium falciparum Dd2 infected in […] after 72 hrs by SYBR green assay; format: functional, organism-based; details: Dd2, 72 h
[7] = Clearance in mouse liver microsomes by LC-MS/MS analysis; format: ADME, Microsome; in short: as §1

`Cc1nc2c(OC(F)F)cccc2n1-c1ccc(C(=O)NC2CC2)s1` showed a pIC50 (Cytochrome P450 1A2) of less than 5.00, a pIC50 (Plasmodium falciparum [1]) of 7.72 and a pIC50 (Cytochrome P450 2C9) of less than 5.00. The inhibition (Plasmodium berghei) was “Active”, the CLhep predicted [2] was 4 mL/min/kg and the inhibition (Plasmodium vivax) was “Active”. The pIC50 [3] was 4.54, the pIC50 (Cytochrome P450 3A4) was less than 5.00 and the pIC50 (Cytochrome P450 2C19) was less than 5.00. The pIC50 [4] was 7.36, the pIC50 (Cytochrome P450 2D6) was less than 5.00 and the pIC50 [5] was less than 4.52. The pIC50 (Plasmodium falciparum [6]) was 7.59 and the CLhep predicted [7] was 33 mL/min/kg.
